Test results taken from ChEMBL document CHEMBL1152520.

Assays:
[1] = Inhibition of LPS-induced AP1 transcriptional activation expressed in mouse RAW264.7 cells assessed as AP1 activity at 10 uM treated after LPS challenge measured after 24 hrs by luciferase reporter gene assay relative to control
[2] = test system: RAW264.7; assay: Inhibition of LPS-induced NF-kappaB transcriptional activation expressed in mouse RAW264.7 cells assessed as NF-kappaB activity at 10 uM treated after LPS challenge measured after 24 hrs by luciferase reporter gene assay relative to control; assay type: cell-based
In short: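 RAW 264.7 cells, about 1 10^5 per well, were seeded 24 h before co-transfection (lipofectamine plus) with pAP-1-Luc or pNF-κB-Luc plus the pGL-hRluc internal control. At 48 h post-transfection, E. coli 0111:B4 LPS (100 ng/mL final) was added for 6 h. Compound in DMSO (10 µM final) was then added and cells were harvested 24 h later. Dual-luciferase readout: firefly/Renilla ratio expressed as multiples of the untreated control, mean SEM, n = 3. Paired Student's t-test.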

| SMILES | Activity [1] | luciferase ratio [2] |
| --- | --- | --- |
| C[C@@]12CC[C@@H]3[C@@](CC[C@H]4[C@@]3(C)CCC[C@@]4(C)C(=O)O)(C/C1=N\O)C2 | 4.87 | 0.15 |
| C[C@@]12CC[C@@H]3[C@@](CC[C@H]4[C@@]3(C)CCC[C@@]4(C)C(=O)O)(CC(=O)N1)C2 | 3.19 | 0.15 |
| C[C@@]12CC[C@@H]3[C@@](CC[C@H]4[C@@]3(C)[C@@H](O)CC[C@@]4(C)C(=O)O)(C/C1=N\O)C2 | 3.52 | 0.13 |
| CC1=C[C@@]2(CC#N)CC[C@H]3[C@@](C)(CCC[C@@]3(C)C(=O)O)[C@@H]2CC1 | 2.85 | 0.22 |
| C[C@@]12CC[C@@H]3[C@@](CC1=O)(C2)[C@@H](O)C[C@H]1[C@@]3(C)[C@@H](O)CC[C@@]1(C)C(=O)O | 2.98 | 0.16 |
| C[C@@]12CC[C@@H]3[C@@](C/C1=N\O)(C2)[C@@H](O)C[C@H]1[C@@]3(C)[C@@H](O)CC[C@@]1(C)C(=O)O | 3.37 | 0.26 |
| CC1=CC[C@@H]2[C@](CC#N)(CC[C@H]3[C@@]2(C)CCC[C@@]3(C)C(=O)O)C1 | 2.22 | 0.18 |
| C[C@@]12CC[C@@H]3[C@@](CC[C@H]4[C@@]3(C)CCC[C@@]4(C)C(=O)O)(CC(=O)O1)C2 | 2.38 | 0.2 |
| C[C@@]12CC[C@H]3[C@]4(C)CCC[C@@](C)(C(=O)O)[C@H]4C[C@H](O)[C@]3(C/C1=N\O)C2 | 2.69 | 0.16 |
